Here are results for one molecule from ChEMBL document CHEMBL2331364, “A synthetic dolastatin 10 analogue suppresses microtubule dynamics, inhibits cell proliferation, and induces apoptotic cell death” (J Med Chem, 2013).

Each structure is given as a SMILES string. Activity calls are given as the source filed them. The rule behind the calls is not given here.

Broadly, the IC50 is the concentration at which inhibition is half-maximal. The term inhibition denotes how much of the control response was suppressed.

The subject of assay [1] is HeLa. Briefly: Induction of apoptosis in human HeLa cells assessed as procaspase-3 activation at 30 nM after 24 hrs by Western blot analysis. It is filed as functional, cell-based. The gist of the method:
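HeLa cells were treated with vehicle or 30 nM for 24 h and washed twice in PBS. Lysates were Western blotted with antibodies to JNK1, phospho-JNK, procaspase-3 and PARP.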
For orientation: In western blotting, separated proteins are transferred to a membrane and probed.

For assay [2], the system named is MCF7. Briefly: Induction of mitotic microtubule depolymerization in human MCF7 cells at 15 nM after 48 hrs by Hoechst 33258 dye-based fluorescence microscopy. It is filed as cell-based.
The test system of assay [3] is MCF7. Briefly: Cytotoxicity against human MCF7 cells after 24 to 48 hrs by trypan blue assay. In kind it is functional, cell-based. The procedure, abridged: (§1)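 Cells were seeded at 1 × 10^5 cells/mL, grown 24 h at 37 °C in 5% CO2, then given vehicle (0.1% DMSO) or 1–80 nM for a further 24 or 48 h. Attached plus floating cells were counted after trypan blue staining. Percent inhibition was plotted against concentration to give IC50. Average of three independent experiments.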

Assay [4] has as its system HeLa. Briefly: Induction of apoptosis in human HeLa cells assessed as apoptotic cells at 35 nM after 10 hrs by annexin V-FITC/propidium iodide staining-based FACS analysis. In kind it is functional. The procedure, abridged: (§2)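 HeLa cells were exposed to 35 nM for 10 or 24 h, stained with annexin V and propidium iodide using a kit, and apoptotic cells were quantified by FACS. Nocodazole (700 nM) served as comparator.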
(Flow cytometry measures light scatter and fluorescence of single cells or particles in a stream.)

The subject of a further assay is Tubulin (Capra hircus). Briefly: Inhibition of goat brain microtubule GTPase activity using GTP as substrate assessed as reduction of inorganic phosphate release at 2 uM incubated for 10 mins prior to substrate addition measured after 10 mins by ammonium molybdate malachite green assay relative to control.
For assay [5], the system named is HeLa. Briefly: Induction of apoptosis in human HeLa cells assessed as mid apoptotic cells at 7 to 15 nM after 24 hrs by annexin V/propidium iodide staining-based FACS flow cytometry. It is filed as functional, cell-based. The gist of the method: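 HeLa cells were grown with vehicle (0.1% DMSO) or 7, 15 and 30 nM for 24 h and stained with an annexin V/propidium iodide kit. Stage was scored as annexin V-positive with weak PI (early/mid) or positive for both (late).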

The target in another assay is Tubulin (Homo sapiens) (UniProt P68371+Q9H4B7+P0DPH7+P68366+Q13509+Q71U36+P04350+Q3ZCM7+P07437+P68363+Q9BQE3+Q6PEY2+Q13885+Q9BVA1+Q9BUF5). Briefly: Induction of tubulin (unknown origin) dimer aggregation at 10 uM after 20 mins by transmission electron microscopy. In kind it is protein-complex assay. The procedure, abridged: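 Goat brain tubulin (10 μM) was preincubated with 5 or 10 μM on ice for 20 min, then polymerized with 1 mM GTP at 37 °C in glutamate assembly buffer. Polymers were fixed in 0.5% glutaraldehyde, negatively stained with 2% uranyl acetate, and imaged by transmission EM.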

Assay [6] deals with HeLa. Briefly: Induction of apoptosis in human HeLa cells assessed as apoptotic cells at 35 nM after 24 hrs by annexin V-FITC/propidium iodide staining-based FACS analysis. It is filed as functional. The procedure, abridged:
as §2

Assay [7] has as its system HeLa. Briefly: Antiproliferative activity against human HeLa cells assessed as median dose after 24 hrs. It is filed as functional. The gist of the method:
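HeLa cells treated for 24 h with each agent alone and in combinations. The median dose (Dm) was taken from the median dose plot, and combination index was computed as CI = (D)1/(Dx)1 + (D)2/(Dx)2.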

Assay [8] has as its system MCF7. Briefly: Inhibition of microtubule (unknown origin) dynamics in GFP-tubulin transfected human MCF7 cells assessed as increase in microtubule pause time at 15 nM by confocal laser scanning microscopy relative to control. It is filed as cell-based. The procedure, abridged: (§3)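 EGFP-tubulin-transfected MCF-7 cells grown in EMEM with 10% FBS at 37 °C in 5% CO2, exposed to 15 nM compound (DMSO vehicle) or vehicle. Individual microtubules were followed by time-lapse confocal laser scanning microscopy and life-history traces were recorded. Kinetic parameters were derived from these traces, 20 microtubules per condition. Significance was tested by one-way ANOVA.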

The species named for a further assay is Homo sapiens. Briefly: Inhibition of microtubule (unknown origin) assembly at 1 to 10 uM incubated for 15 mins prior to GTP addition measured for 30 mins by 90 degree light scattering-based fluorescence spectrophotometric method. The procedure, abridged:
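MAP-rich tubulin (1 mg/mL) was preincubated with 1, 3, 5 or 10 μM in PEM buffer (25 mM Pipes pH 6.8, 3 mM MgCl2, 1 mM EGTA) for 15 min on ice. GTP (1 mM) was then added and assembly monitored by 90° light scattering at 400 nm for 30 min at 37 °C.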

The subject of assay [9] is HeLa. Briefly: Inhibition of microtubule-kinetochore attachment in human HeLa cells assessed as BubR1 accumulation at kinetochoric region at 15 to 45 nM after 24 hrs by Hoechst 33258 dye-based Hec1 staining assay. It is filed as cell-based.
Assay [10] has as its system HeLa. Briefly: Inhibition of mitosis in human HeLa cells assessed as mitotic index ratio at 15 nM after 48 hrs by Hoechst 33258 DNA staining assay (reference value: 3). It is filed as functional. The gist of the method: (§4)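 HeLa cells were treated with vehicle or 7, 15 or 30 nM compound for 24 or 48 h. DNA was stained with Hoechst 33258, and mitotic cells were counted by fluorescence microscopy to give the mitotic index, compared against vehicle-treated cells.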

The subject of assay [11] is MCF7. Briefly: Inhibition of microtubule (unknown origin) dynamics in GFP-tubulin transfected human MCF7 cells assessed as microtubule pause time at 15 nM by confocal laser scanning microscopy (reference value: 35 +/- 8 %). It is filed as cell-based. More on the design: scale not given: the % may be the effect or the level left. The gist of the method:
as §3

Assay [12] has as its system HeLa. Briefly: Inhibition of mitosis in human HeLa cells assessed as mitotic index ratio at 7 nM after 48 hrs by Hoechst 33258 DNA staining assay (reference value: 3). In kind it is functional. The gist of the method:
as §4

Assay [13] deals with HeLa. Briefly: Induction of mitotic microtubule depolymerization in human HeLa cells at 30 nM after 24 hrs by Hoechst 33258 dye-based fluorescence microscopy. It is filed as cell-based.
The subject of assay [14] is HeLa. Briefly: Inhibition of microtubule-kinetochore attachment in human HeLa cells assessed as Mad2 accumulation at kinetochoric region at 15 to 45 nM after 24 hrs by Hoechst 33258 dye-based Hec1 staining assay. It is filed as cell-based.
Assay [15] has as its system HeLa. Briefly: Inhibition of microtubule-kinetochore tension in human HeLa cells assessed as BubR1 accumulation at kinetochoric region at 15 to 45 nM after 24 hrs by Hoechst 33258 dye-based Hec1 staining assay. In kind it is cell-based.
The subject of assay [16] is HeLa. Briefly: Cytotoxicity against human HeLa cells after 24 to 48 hrs by trypan blue assay. In kind it is functional, cell-based. The gist of the method:
as §1

The subject of assay [17] is HeLa. Briefly: Antimitotic activity in human HeLa cells assessed as increase in phosphohistone H3 (Ser10) positive cell population at 7 nM after 24 hrs by fluorescence microscopic analysis (reference value: 3 +/- 0.3 %). It is filed as functional.

With `CC[C@H](C)[C@@H]([C@@H](CC(=O)NC[C@H]1O[C@H](C(=O)NCCc2ccccc2)[C@@H](OC)[C@@H]1OC)OC)N(C)C(=O)[C@@H](NC(=O)[C@@H](NC)C(C)C)C(C)C`, the result in the assay on HeLa [1], in the assay with MCF7 [2], in the assay on HeLa [5], at Tubulin (Homo sapiens), in the assay on HeLa [9] and with HeLa [13] was Active. Moreover, the outcome in the assay on HeLa [14] and with HeLa [15] was Active. The IC50 in the assay with MCF7 [3] is 15 nM; with HeLa [16], 6.8 nM. Besides, the Activity in the assay on HeLa [4] came out at 22.4%; in the assay with HeLa [6], 65.3%; in the assay on HeLa [7], 8.9 nM; with MCF7 [11] it was 59%; in the assay with HeLa [17] it was 6.6%. In addition, the inhibition in the assay on Tubulin (Capra hircus) is 17%; in the assay with MCF7 [8], 50%. Besides, the inhibition result in the assay filed under Homo sapiens was “Active”. Besides, the Ratio is listed as 11 in the assay with HeLa [10] and 7.5 in the assay on HeLa [12].
